Most compounds without a hit are left out; they make up all but 9.2% or so of the library.
HCT116 PTEN-null: suppresses growth of cells with PTEN deletion | HCT116 PTEN-null viability, CellTiter-Glo, 60 h; stronger effect = lower value | viability, % at 10 µM | hit rate 1.2% among 140,000 | AID 827;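 active = viability at or below a set limit, 4 SD under the median of all tested compounds, cut at about 3.7% in these data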;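 also: PTEN knockout HCT116 line with beta catenin targeted HCT116 as companion control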
Lmaj promast: reduces viability of Leishmania major promastigotes; resazurin fluorescence viability; inhibition, % at 10 µM; hit rate 9% among 200,000; AID 1063; in the data active = inhibition above about 50%;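 also: promastigotes grown with compound for 44 hours at 28 °C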
Dynein transport: blocks dynein driven cargo transport along microtubules | 3617.4 mouse cells, GR-EGFP nuclear translocation imaging; test concentration mostly 20 µM; stimulated with dexamethasone, 1 µM; stronger effect = lower value | z-score, hits read low | hit rate 0.47% among 220,000 | AID 1381;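 active = plate z-score of nuclear minus cytoplasmic receptor signal below a set negative limit, without overly bright fluorescence or cell loss, cut at about -3.5 in these data, passing the limit was not always enough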;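 also: z-score of nuclear minus cytoplasmic ring GR-EGFP intensity difference per well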
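Buffer or medium: Induction medium lacking tetracycline, stripped serum | Also added: Dexamethasone agonist, 1.0 µM final, for 30 min | Timing: 48 h induction, 1 h compound, 30 min dex at 37 °C | Detection: Formaldehyde fixation, Hoechst nuclear stain, 10x automated fluorescence imaging | Measure: Nuclear versus cytoplasmic GR-EGFP signal, averaged per well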
bCat KO growth: beta-catenin-lacking colon tumor cell growth suppression | HCT116 beta-catenin knockout viability, CellTiter-Glo, 60 h; stronger effect = lower value | viability, % at 10 µM | hit rate 1.5% among 140,000;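 active = viability at or under a set limit, the compound median less 4 SD, cut at about 6% in these data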
Autophagy HCS: alters autophagy in cells; MEF GFP-LC3 puncta imaging; test concentration mostly 10 µM; calls only at 10 µM (by protocol); hit rate 0.98% among 190,000;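 active = percentage of spot-positive cells more than 3 SD above its plate mean, without a fluorescence outlier flag or 80% toxicity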
A number is an active result; . = inactive; / = no result shown; + = active, no number.

SMILES | HCT116 PTEN-null | Lmaj promast | Dynein transport | bCat KO growth | Autophagy HCS
COC(=O)Nc1cc(C)nc2ccccc12 | . | 55.3 | . | . | .
CC1(C)Oc2nc3ccccc3n2/C1=C\C#N | . | . | . | . | .
COc1cc(CC(C#N)(CO)c2nc3ccccc3[nH]2)ccc1OC(F)F (stereo not drawn) | . | 82 | . | . | .
O=C(O)c1ccc2c(=O)n3cc(C(=O)c4ccccc4O)cc(Cl)c3nc2c1 | / | / | . | / | /
O=C(ONc1ccc(N=NC(=O)c2ccccc2O)cc1)c1ccccc1 | . | . | . | . | .
COc1cc2c(cc1OC)C1(CCCC1)C(N)=C2C#N | . | 100 | . | . | .
CCOc1ccc(NC(=O)c2ccc(NC(=O)c3ccc(CN4CCOCC4)cc3)cc2)cc1 | / | / | . | / | /
O=C1CN(C(=S)NC(=O)c2ccc(-c3ccccc3)cc2)CCN1 | / | . | . | / | .
O=S(=O)(O)c1nc2ccccc2n1Cc1cccc2ccccc12 | / | / | . | / | /
CCOC(=O)C1C(=O)CC(C)(O)C(C(=O)OCC)C1c1ccc(NC(C)=O)cc1 (stereo not drawn) | / | . | . | / | .
CSc1nnc(C)c(=O)n1COC(=O)/C=C/c1ccc2c(c1)OCO2 | / | . | . | / | .
CN(C(=O)CSc1nnnn1-c1ccccc1)C1CCS(=O)(=O)C1 (stereo not drawn) | / | . | . | / | .
Nc1cc(=O)[nH]c(N2CCN(c3ccccc3)CC2)n1 | / | . | . | / | +
O=[N+]([O-])c1ccc(/C=C2\CCC(C3=CCCC3)=C2N2CCOCC2)cc1 | . | . | . | . | .
COc1ccc(C)cc1S(=O)(=O)N(CC(=O)Nc1ccc2c(c1)OCCO2)Cc1ccccc1 | . | 74 | . | . | .
c1cncc(CSc2ccc(-c3ccc4c(c3)OCO4)nn2)c1 | / | . | . | / | .
O=C(/C=C/c1ccc(Cl)cc1Cl)N(Cc1ccccc1)C1CCS(=O)(=O)C1 (stereo not drawn) | . | 84 | . | . | .
O=C(Nc1ccccc1)c1ccc(N2CCN(c3ccccn3)CC2)c(S(=O)(=O)N2CCOCC2)c1 | . | . | . | . | .
Cc1cc(C(=O)N/N=C/c2ccc(Cl)c([N+](=O)[O-])c2)c(C)n1-c1ccc(F)cc1 | 2.5 | . | . | 3.1 | .
CCCc1nc2ccccc2c(C(=O)OCC(=O)Nc2cccc(S(=O)(=O)N3CCOCC3)c2)c1CC | / | . | . | . | .
O=[N+]([O-])c1nn(-c2ccc3c(c2)OCCO3)n(O)c1=NCc1ccccc1Cl | . | 81.7 | . | . | .
O=[N+]([O-])c1ccc(N2CCN(Cc3ccccc3)CC2)c(S(=O)(=O)N2CCOCC2)c1 | . | 93.2 | . | . | .
CCOC(=O)c1c(C)oc2c1c(C(c1cccnc1)N1CCCCC1)c(O)c1ccccc12 (stereo not drawn) | . | 98 | . | . | .
Cc1ncccc1C(=O)N1CCCC(C(=O)c2ccc3c4c(cccc24)CC3)C1 (stereo not drawn) | / | . | . | / | .
Cc1ccc(S(=O)(=O)/N=C2\SC(CC(=O)Nc3ccc(F)cc3)C(=O)N2c2ccccc2)cc1 (stereo not drawn) | . | 63.4 | . | . | .
SMILES | HCT116 PTEN-null | Lmaj promast | Dynein transport | bCat KO growth | Autophagy HCS
COc1ccc(C(=O)NC2CCCCCC2)cc1S(=O)(=O)N1CCCc2ccccc21 | . | 94.0 | . | . | .
COC(=O)c1ccc(-c2noc(CN(C)CC3CCCCO3)n2)cc1 (stereo not drawn) | / | . | . | / | .
Cc1cccc(C)c1OCc1nnc(NC(=O)CSc2ccc(Cl)cc2)s1 | . | 59 | . | . | .
CCOC(=O)C1(CCOc2ccccc2)CCN(Cc2ccc(CO)o2)CC1 | / | 62 | . | / | .
OCCNCCCCOc1cccc(Br)c1 | . | 88.5 | . | . | .
CS(=O)(=O)c1cnc2c(-c3ccsc3)cnn2c1N | / | . | . | / | .
O=C(Nc1ncc(Cc2ccccc2)s1)c1cccs1 | . | . | . | . | .
O=C(C1CCCO1)N1CCN(C(c2ccccc2)c2ccccc2)CC1 (stereo not drawn) | . | 96 | . | . | .
Cc1cccc(-n2cnc(C(=O)N/N=C/c3ccccc3)c2)n1 | . | . | . | . | .
O=C(c1ccc2c3c(cccc13)CC2)C1CCCN(Cc2ccncc2)C1 (stereo not drawn) | / | 97.0 | . | / | .
NS(=O)(=O)c1ccc(CCN=C(NS(=O)(=O)c2cccs2)c2ccccc2)cc1 | / | . | . | / | .
COc1cc(C)ccc1OCCOCCN(C)Cc1ccccc1 | . | 91 | . | . | .
Cc1cc(C)c2cc(CN(CCN(C)C)C(=O)Nc3ccccc3Cl)c(=O)[nH]c2c1 | / | 58 | . | / | .
Cc1ccc(S(N)(=O)=O)cc1NC(=O)/C=C/c1ccc2c(c1)OCO2 | / | . | . | / | .
CC(C)(CN1CCN(Cc2ccccc2)CC1)NS(=O)(=O)c1ccccc1 | / | / | . | / | /
CCOc1nsc(OCC)n1 | / | / | . | / | /

Source: PubChem BioAssay
